According to paper PMC7392083 (Journal of the American Chemical Society, 2020):
Read-outs that look alike come from different tables or passages of the source.

What was measured:
[1] = target: T1, human intelectin-1 (hItln-1) (Homo sapiens, UniProt Q8WWA0); assay: ELISA of hItln-1 binding to immobilized BSA-conjugated monosaccharides; conditions: for Kd by ELISA: BSA-conjugated heptose sugars, single-site binding fit; for binding to hItln-1 by ELISA: saccharide conjugated in multiple copies to BSA and immobilized
T1 sequence (Q8WWA0 19-313): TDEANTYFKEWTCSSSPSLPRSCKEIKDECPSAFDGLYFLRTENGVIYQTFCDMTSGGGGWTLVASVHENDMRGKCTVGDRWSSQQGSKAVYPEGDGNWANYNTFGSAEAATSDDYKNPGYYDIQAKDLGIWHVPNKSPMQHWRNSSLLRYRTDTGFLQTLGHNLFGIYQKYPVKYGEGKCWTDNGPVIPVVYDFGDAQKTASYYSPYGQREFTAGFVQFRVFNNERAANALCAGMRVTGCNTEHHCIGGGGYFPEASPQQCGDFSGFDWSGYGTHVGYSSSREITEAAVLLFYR
How it was run: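 Sugar–BSA conjugates were adsorbed in PBS (1.5 μM sugar), 1 h RT, then blocked with 5% BSA in HEPES-T for 2 h. Serially diluted Strep-hItln-1 in HEPES-T + BSA was bound 2 h RT. Detection used anti-Strep-tag HRP (1:10,000, 2 h RT), then TMB quenched with 2 M H2SO4, read at 450 nm. One-site binding fit gave Kd. Mean ± SEM, n = 2 technical replicates.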

[2] = target: T1, human intelectin-1 (hItln-1); assay: Biolayer interferometry; assay type: binding; conditions: for ΔΔG relative free energy of binding compared to Galf: column Galf; for ΔΔG relative free energy of binding compared to Glycerol 1-phosphate: column Glycerol 1-phosphate; for ΔΔG relative free energy of binding compared to KDO: column KDO; for ΔΔG relative free energy of binding compared to KO: column KO
hItln-1 = conditions: cited from earlier work
[3] = ΔΔG = 0.593 (kcal/mol) ln(IC50,row/IC50,column)

| SMILES | Kd by ELISA [1] | binding to hItln-1 by ELISA [1] | ΔΔG relative free energy of binding compared to Galf [2, 3] [kcal/mol] | ΔΔG relative free energy of binding compared to Glycerol 1-phosphate [2, 3] [kcal/mol] | ΔΔG relative free energy of binding compared to KDO [2, 3] [kcal/mol] | ΔΔG relative free energy of binding compared to KO [2, 3] [kcal/mol] | IC50 [2] [µM] | IC50 value higher than that of allyl-KO ([2]; ratio of IC50 values) [fold] | ΔΔG relative free energy of binding compared to D,D-heptose ([2]; ΔΔG = 0.593 (kcal/mol) ln(IC50,row/IC50,column), column D,D-heptose) [kcal/mol] | binding to hItln-1 (hItln-1) | binding to hItln-1 (hItln-1; listed as N-acetyl neuraminic acid) |
| --- | --- | --- | --- | --- | --- | --- | --- | --- | --- | --- | --- |
| OC[C@@H](O)[C@H]1O[C@H](O)[C@@H](O)[C@@H](O)[C@@H]1O [D,D-heptose, D-glycero-α-D-manno-heptose] | could not be determined | no measurable binding | 0.8 | 0.7 | 0.9 | 1.3 |  |  |  |  |  |
| OC[C@@H](O)[C@@H]1O[C@@H](O)[C@H](O)[C@H]1O [Galf, β-D-galactofuranose] |  | bound |  |  | 0.1 | 0.6 |  |  |  |  |  |
| CC(=O)N[C@H]1[C@H]([C@H](O)[C@H](O)CO)OC(O)(C(=O)O)C[C@@H]1O (stereo partly shown) [sialic acid, N-acetyl neuraminic acid] |  |  |  |  |  |  |  |  |  | not a ligand | does not bind |

Further lines, with some results ahead:

| Kd by ELISA [1] | binding to hItln-1 by ELISA [1] | ΔΔG relative free energy of binding compared to Galf [2, 3] [kcal/mol] | ΔΔG relative free energy of binding compared to Glycerol 1-phosphate [2, 3] [kcal/mol] | ΔΔG relative free energy of binding compared to KDO [2, 3] [kcal/mol] | ΔΔG relative free energy of binding compared to KO [2, 3] [kcal/mol] | IC50 [2] [µM] | IC50 value higher than that of allyl-KO ([2]; ratio of IC50 values) [fold] | ΔΔG relative free energy of binding compared to D,D-heptose ([2]; ΔΔG = 0.593 (kcal/mol) ln(IC50,row/IC50,column), column D,D-heptose) [kcal/mol] | SMILES | binding to hItln-1 (hItln-1) | binding to hItln-1 (hItln-1; listed as N-acetyl neuraminic acid) |
| --- | --- | --- | --- | --- | --- | --- | --- | --- | --- | --- | --- |
|  |  | 0.1 |  | 0.2 | 0.7 |  |  |  | O=P(O)(O)OC[C@H](O)CO [Glycerol 1-phosphate, D-glycerol 1-phosphate] |  |  |
|  | bound | -0.6 |  |  |  | 700 |  |  | C=CCO[C@@]1(C(=O)O)O[C@H]([C@H](O)CO)[C@H](O)[C@H](O)[C@@H]1O [KO, prop-2-en-1-yl D-glycero-alpha-D-talo-oct-2-ulopyranosidonic acid] |  |  |
| could not be determined | no measurable binding | 2.0 | 1.9 | 2.0 | 2.4 |  | 80 | 1.2 | OC[C@H](O)[C@H]1O[C@H](O)[C@@H](O)[C@@H](O)[C@@H]1O [L,D-heptose, L-glycero-α-D-manno-heptose] |  |  |
